This is an account of results in ChEMBL document CHEMBL1121837, “Synthesis and antischistosomal activity of certain pyrazolo[1,5-a]pyrimidines” (1981).

Some results are limits rather than exact numbers.

This experiment deals with Schistosoma mansoni. The experiment is described as follows: In vitro antischistosomal activity, minimum active concentration to cause severe damage or death of worms at 96 hr against Schistosoma mansoni. Format: functional. Summed up:
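Adult S. mansoni pairs (Puerto Rican strain, 46-day infection, recovered from mice) incubated at 37 °C, 2.0 mL medium per pair, in serumless medium with 50 µg/mL gentamycin sulfate. Compound dissolved in DMSO, final DMSO ≤1%. Worms examined by inverted microscope at intervals up to 96 h, when the final reading was taken.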
`Cc1cc(O)n2nc(-c3ccccc3)cc2n1` registered an MAC of 100 µg/mL.
For the compound `Cc1cccc(-c2cnn3c(O)cc(C)nc23)c1`, the MAC came out at 100 µg/mL.
Compound `Cc1cccc(-c2cnn3c(O)cc(-c4ccccc4)nc23)c1` came in with an MAC of 1 µg/mL.
In turn, `Cc1cc(=S)n2nccc2n1C` gave an MAC above 100 µg/mL.
On to `Cc1cc(O)n2nc(-c3cccc(Cl)c3)cc2n1`, for which the MAC is above 100 µg/mL.
To `COc1cc(-c2cc3nc(C)cc(S)n3n2)cc(OC)c1OC` belongs 1 µg/mL; to `CCn1ccc(=S)n2nccc12`, 100 µg/mL; to `Cc1cc(S)n2ncc(-c3ccccc3)c2n1`, 1 µg/mL.
`Cn1ccc(=S)n2nc(-c3ccccc3)cc12`: the MAC is 10 µg/mL.
Turning to `Cc1cc(S)n2nc(-c3ccccc3)cc2n1`, the MAC turned out to be 1 µg/mL.
To `CCOC(=O)c1cnn2c(S)cc(C)nc12` belongs 10 µg/mL; to `Cc1cc(O)n2ncc(-c3ccccc3)c2n1`, 100 µg/mL; to `Cc1cccc(-c2cnn3c(S)cc(C)nc23)c1`, 100 µg/mL.
For `Oc1ccnc2c(-c3ccccc3)cnn12`, the MAC worked out at 100 µg/mL.
Compound `COc1cc(-c2cc3nc(-c4ccccc4)cc(O)n3n2)cc(OC)c1OC` came in with an MAC above 100 µg/mL.
Compound `Sc1ccnc2c(-c3ccccc3)cnn12` displayed an MAC of 1 µg/mL.
The compound `CCCn1ccc(=S)n2nc(-c3ccccc3)cc12` returned an MAC of 10 µg/mL.
Regarding `COc1cc(-c2cc3nc(C)cc(O)n3n2)cc(OC)c1OC`, the MAC was above 100 µg/mL.
To `Sc1ccnc2cc(-c3ccccc3)nn12` belongs 1 µg/mL.
Compound `CCn1ccc(=O)n2nccc12` gave an MAC above 100 µg/mL.
Compound `Cc1cc(S)n2ncc(-c3ccc(Cl)cc3)c2n1` yielded an MAC of 100 µg/mL.
The compound `CCOC(=O)c1cnn2c(O)cc(-c3ccccc3)nc12` gave an MAC above 100 µg/mL.
The compound `Oc1cc(-c2ccccc2)nc2cc(-c3ccccc3)nn12` showed an MAC above 100 µg/mL.
Regarding `Cc1cc(=O)n2nccc2n1C`, the MAC amounted to 100 µg/mL.
For `Sc1ccnc2ccnn12`, the MAC is 1 µg/mL.
Compound `Cc1cc(S)n2nccc2n1` registered an MAC of 3.2 µg/mL.
For the compound `Oc1cc(-c2ccccc2)nc2c(-c3ccc(Cl)cc3)cnn12`, the MAC turned out to be 100 µg/mL.
In the case of `CCCn1ccc(=O)n2nc(-c3ccccc3)cc12`, the MAC stood at 100 µg/mL.
`Cn1ccc(=O)n2nccc12`: the MAC is above 100 µg/mL.
Regarding `Sc1cc(-c2ccccc2)nc2ccnn12`, the MAC amounted to 1 µg/mL.
Compound `Oc1cc(-c2ccccc2)nc2c(-c3ccccc3)cnn12` came in with an MAC of 10 µg/mL.
To `Cn1c(-c2ccccc2)cc(=O)n2nc(-c3ccccc3)cc12` belongs 100 µg/mL.
For `Cn1ccc(=S)n2nccc12`, the MAC is above 100 µg/mL.
In the case of `Oc1cc(-c2ccccc2)nc2ccnn12`, the MAC was above 100 µg/mL.
On to `Sc1cc(-c2ccccc2)nc2cc(-c3ccccc3)nn12`, for which the MAC worked out at 1 µg/mL.
As to `Cc1cccc(-c2cnn3c(S)ccnc23)c1`, the MAC turned out to be 0.32 µg/mL.
As to `Cc1cccc(-c2cnn3c(O)ccnc23)c1`, the MAC came to 100 µg/mL.
Turning to `O=c1cc(-c2ccccc2)[nH]c2cc(-c3cccc(Cl)c3)nn12`, the MAC is above 100 µg/mL.
As for `Oc1ccnc2cc(-c3ccccc3)nn12`, the MAC is above 100 µg/mL.
To `Cn1ccc(=O)n2nc(-c3ccccc3)cc12` belongs above 100 µg/mL.
